Experimental data: ChEMBL document CHEMBL1125298, “Hypocholesterolemic activity of synthetic and natural tocotrienols” (J Med Chem, 1992)
Converted amounts (≈) assume the structure as drawn. “And” between values parts separate entries of the source, which are not always exact repeats. Equal entries are not always repeated.

Legend:
[1] = test system: HepG2; assay: Compound evaluated for percent inhibition of cholesterol synthesis from [14C]acetate in HepG2 cell; type: functional, Homo sapiens; set-up: concentration or dose not given beside the values
[2] = test system: HepG2; assay: Compound is evaluated for relative potency versus gamma-tocotrienol at 2 (h) time point in HepG2 cells; type: functional, Homo sapiens
[3] = test system: HepG2; assay: Compound is evaluated for relative potency versus gamma-tocotrienol at 4 (h) time point in HepG2 cells; type: functional, Homo sapiens
[4] = test system: HepG2; assay: Compound is evaluated for the inhibition of cholesterol synthesis in HepG2 cells for an incubation time of 6 (h); type: functional, cell-based; conditions: Homo sapiens
Procedure, shortened: (§1)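 HepG2 cells were grown in RPMI-1640 with 10% FBS. At about 70% confluence they were switched to 7% lipid-depleted serum for 16 h. Compound in DMSO (0.5% v/v final) was added for the stated time. A [2-14C]acetate pulse over the final 60 min measured incorporation into digitonin-precipitable sterols. IC50 came from linear regression of at least four concentrations, each in duplicate.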

[5] = test system: HepG2; assay: Compound is evaluated for the inhibition of cholesterol synthesis in HepG2 cells for an incubation time of 2 (h); type: functional, cell-based; conditions: Homo sapiens; procedure, shortened: as §1
[6] = test system: HepG2; assay: Compound is evaluated for relative potency versus gamma-tocotrienol at 6 (h) time point in HepG2 cells; type: functional, Homo sapiens
[7] = test system: HepG2; assay: Compound evaluated for percent inhibition of cholesterol synthesis from HMG-CoA Reductase in HepG2 cell; type: functional, Homo sapiens
[8] = test system: HepG2; assay: Compound is evaluated for the inhibition of cholesterol synthesis in HepG2 cells for an incubation time of 4 (h); type: functional, cell-based; conditions: Homo sapiens; procedure, shortened: as §1
[9] = species on record: Rattus norvegicus; assay: Compound is evaluated for the inhibition of cholesterol biosynthesis in rat hepatocytes at a concentration of 210 (micro g/mL); type: functional, Hepatocyte
[10] = species on record: Rattus norvegicus; assay: Compound is evaluated for the inhibition of cholesterol biosynthesis in rat hepatocytes at a concentration of 41 (micro g/mL); type: functional, Hepatocyte
[11] = species on record: Rattus norvegicus; assay: Compound is evaluated for the inhibition of cholesterol biosynthesis in isolated rat hepatocytes at the concentration 125 (ug/mL); type: functional, Hepatocyte
[12] = species on record: Gallus gallus; assay: Compound is evaluated for the effect on lipid metabolism in 6-week-old male chickens at a concentration of 20 ppm in the diet and measured for total cholesterol; type: functional
[13] = species on record: Rattus norvegicus; assay: Compound is evaluated for the inhibition of cholesterol biosynthesis in isolated rat hepatocytes at the concentration 250 (ug/mL); type: functional, Hepatocyte
[14] = species on record: Gallus gallus; assay: Compound is evaluated for the effect on lipid metabolism in 6-week-old male chickens at a concentration of 20 ppm in the diet and measured for LDL cholesterol (dose 45 p.p.m.); type: functional
Procedure, shortened: (§2)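 Male chicks were raised 2 weeks on a corn-soybean control diet, then fed 4 weeks on control diet or the same diet with compound added. All birds were fasted 36 h and refed 48 h before sacrifice. Serum cholesterol is given as mg/100 mL.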

[15] = species on record: Rattus norvegicus; assay: Inhibitory concentration required to inhibit cholesterol synthesis in isolated rat Hepatocytes; type: functional, Hepatocyte
[16] = species on record: Rattus norvegicus; assay: Compound is evaluated for the inhibition of cholesterol biosynthesis in isolated rat hepatocytes at the concentration 500 ug/mL; type: functional, Hepatocyte
[17] = species on record: Gallus gallus; assay: picomoles of mevalonic acid synthesized per minute per mg of microsomal protein (dose 15 p.p.m.); type: functional, organism-based
[18] = species on record: Gallus gallus; assay: Compound is evaluated for the effect on lipid metabolism in 6-week-old male chickens at a concentration of 20 ppm in the diet and measured for total cholesterol (dose 45 p.p.m.); type: functional
[19] = species on record: Rattus norvegicus; assay: Percent inhibition at 250 ug/mL of binary mixtures of compound and alpha-tocotrienol on cholesterol synthesis in rat hepatocytes; type: functional, Hepatocyte
[20] = species on record: Gallus gallus; assay: picomoles of mevalonic acid synthesized per minute per mg of microsomal protein; type: functional, organism-based
[21] = species on record: Gallus gallus; assay: Compound is evaluated for the effect on lipid metabolism in 6-week-old male chickens at a concentration of 20 ppm in the diet and measured for LDL cholesterol; type: functional; procedure, shortened: as §2
[22] = test system: HepG2; assay: Compound evaluated for Percent inhibition of cholesterol synthesis from [14C]acetate in HepG2 cell; type: functional, Homo sapiens
[23] = species on record: Gallus gallus; assay: picomoles of mevalonic acid synthesized per minute per mg of microsomal protein(dose 30 p.p.m.); type: functional, organism-based
[24] = species on record: Gallus gallus; assay: Compound is evaluated for the effect on lipid metabolism in 6-week-old male chickens at a concentration of 20 ppm in the diet and measured for LDL cholesterol (dose 30 p.p.m.); type: functional; procedure, shortened: as §2
[25] = species on record: Gallus gallus; assay: Compound is evaluated for the effect on lipid metabolism in 6-week-old male chickens at a concentration of 20 ppm in the diet and measured for total cholesterol (dose 15 p.p.m.); type: functional
[26] = species on record: Gallus gallus; assay: Compound is evaluated for the effect on lipid metabolism in 6-week-old male chickens at a concentration of 20 ppm in the diet and measured for total cholesterol (dose 30 p.p.m.); type: functional
[27] = species on record: Gallus gallus; assay: picomoles of mevalonic acid synthesized per minute per mg of microsomal protein(dose 45 p.p.m.); type: functional, organism-based
[28] = test system: HepG2; assay: Compound evaluated for Percent inhibition of cholesterol synthesis from HMG-CoA Reductase in HepG2 cell; type: functional, Homo sapiens
[29] = species on record: Gallus gallus; assay: Compound is evaluated for the effect on lipid metabolism in 6-week-old male chickens at a concentration of 20 ppm in the diet and measured for LDL cholesterol (dose 15 p.p.m.); type: functional; procedure, shortened: as §2
[30] = species on record: Gallus gallus; assay: Compound is evaluated for the effect on lipid metabolism in 6-week-old male chickens at a concentration of 20 ppm in the diet and measured for HDL cholesterol (dose 15 p.p.m.); type: functional
[31] = species on record: Gallus gallus; assay: Compound is evaluated for the effect on lipid metabolism in 6-week-old male chickens at a concentration of 20 ppm in the diet and measured for HDL cholesterol (dose 45 p.p.m.); type: functional
[32] = species on record: Gallus gallus; assay: Compound is evaluated for the effect on lipid metabolism in 6-week-old male chickens at a concentration of 20 ppm in the diet and measured for HDL cholesterol (dose 30 p.p.m.); type: functional
[33] = species on record: Gallus gallus; assay: Compound is evaluated for the effect on lipid metabolism in 6-week-old male chickens at a concentration of 20 ppm in the diet and measured for HDL cholesterol; type: functional
[34] = species on record: Rattus norvegicus; assay: Percent inhibition at 250 ug/mL of binary mixtures of compound and delta-tocotrienol on cholesterol synthesis in rat hepatocytes; type: functional, Hepatocyte
[35] = species on record: Rattus norvegicus; assay: Percent inhibition at 250 ug/mL of binary mixtures of compound and gamma-tocotrienol on cholesterol synthesis in rat hepatocytes; type: functional, Hepatocyte
[36] = Rattus norvegicus, Hepatocyte, read-out: IC50

Row | Compound | Inhibition [1] [%] | Inhibition [7] [%] | Inhibition [11] [%] | Total cholesterol [12] [mg 100ml-1] | Inhibition [13] | IC50 [15, 36] [mg/L] | IC50 ([15]; hepatocyte) [mg/L] | Inhibition [16] | HMGR activity [20] | LDL cholesterol [21] [mg 100ml-1] | Inhibition [22] [%] | Inhibition [28] [%] | HDL cholesterol [33] [mg 100ml-1] | other results
1 | CC(C)=CCC/C=C/CCC1(C)CCc2cc(O)c(C)c(C)c2O1 (stereo unspecified) | 38 | – | – | – | – | – | – | – | – | – | – | – | – | –
2 | CC(C)=CCC/C(C)=C/CC/C(C)=C/CCC1(C)CCc2c(C)c(O)c(C)c(C)c2O1 (racemic) | 21 | 19 | – | – | – | – | – | – | – | – | – | – | – | Relative potency [2]: 0.016; Relative potency [3]: 0.03; IC50 [4]: 110 µM; IC50 [5]: 380 µM; Relative potency [6]: 0.027; IC50 [8]: 94 µM; Inhibition [9]: 17%; Inhibition [10]: 4%
3 | Cc1c(O)cc2c(c1C)OC(C)(CCCC(C)CCCC(C)CCCC(C)C)CC2 (stereo unspecified) | 3 | 0 | – | – | – | – | – | – | – | – | – | – | – | –
4 | CC(C)=CCC/C(C)=C/CC/C(C)=C/CC[C@]1(C)CCc2cc(O)c(C)c(C)c2O1 [GAMMA-TOCOTRIENOL] | – | – | 28 | 151 | 48% and 34% | 270 (≈ 658 µM) | 360 (≈ 877 µM) | 61% | 494 | 41 | 78 | 64 | 102 | LDL cholesterol [14]: 29 mg 100ml-1; inhibition at 500 µg/mL ([16]; Rattus norvegicus, Hepatocyte): 60%; HMGR activity [17]: 606; Total cholesterol [18]: 125 mg 100ml-1; Inhibition [19]: 64%; HMGR activity [23]: 561; LDL cholesterol [24]: 35 mg 100ml-1; Total cholesterol [25]: 141 mg 100ml-1; Total cholesterol [26]: 132 mg 100ml-1; HMGR activity [27]: 546; LDL cholesterol [29]: 42 mg 100ml-1; HDL cholesterol [30]: 97 mg 100ml-1; HDL cholesterol [31]: 94 mg 100ml-1; HDL cholesterol [32]: 95 mg 100ml-1
5 | CC(C)=CCC/C(C)=C/CC/C(C)=C/CC[C@]1(C)CCc2c(C)c(O)c(C)c(C)c2O1 [ALPHA-TOCOTRIENOL] | – | – | 8 | 155 | 8% and 20% | > 1000 | 1300 (≈ 3060 µM) | 12% and 33% | 670 | 55 | 32 | 15 | 102 | Inhibition [34]: 53%; Inhibition [35]: 49%
